Results on 18 compounds are retold here after ChEMBL document CHEMBL1129945, “New 2-piperazinylbenzimidazole derivatives as 5-HT3 antagonists. Synthesis and pharmacological evaluation” (J Med Chem, 1997).

The target of assay [1] is T1, 5-hydroxytryptamine receptor 1A (Rattus norvegicus, UniProt P19327).
T1 sequence (P19327 whole entry): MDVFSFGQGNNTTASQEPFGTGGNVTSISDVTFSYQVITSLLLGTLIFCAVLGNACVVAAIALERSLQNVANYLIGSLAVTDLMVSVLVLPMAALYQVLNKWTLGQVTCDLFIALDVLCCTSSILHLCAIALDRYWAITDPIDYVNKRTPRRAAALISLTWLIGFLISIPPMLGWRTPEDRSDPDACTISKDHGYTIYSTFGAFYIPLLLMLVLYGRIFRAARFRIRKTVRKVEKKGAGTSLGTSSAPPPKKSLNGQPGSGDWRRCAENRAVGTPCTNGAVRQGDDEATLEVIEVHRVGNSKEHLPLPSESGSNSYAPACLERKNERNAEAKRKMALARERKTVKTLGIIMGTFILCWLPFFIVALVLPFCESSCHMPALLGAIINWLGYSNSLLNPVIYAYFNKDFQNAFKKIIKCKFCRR
In words: In vitro by displacement of [3H]8-OH-DPAT from 5-hydroxytryptamine 1A receptor on rat cortical membrane. A digest of the protocol:
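Cerebral cortex membranes from adult male Wistar rats (220-280 g) in 50 mM Tris-HCl with 4 mM CaCl2, 0.1% ascorbate and 10 µM pargyline. [3H]8-OH-DPAT at 1.5 nM final. Nonspecific binding with 10 µM 5-HT. Incubation 30 min at 37 °C. Triplicate, 10-12 concentrations, two experiments. IC50 and Ki calculated.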
(In a radioligand displacement assay an active substance lowers the binding of a labelled ligand.)

The target of assay [2] is 5-hydroxytryptamine receptor 2A (Rattus norvegicus, UniProt P14842). In words: Binding affinity was evaluated in vitro by displacement of [3H]ketanserin from 5-hydroxytryptamine 2A receptor on rat cortical membrane. A digest of the protocol:
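Prefrontal cortex membranes from adult male Wistar rats (220-280 g), final dilution 1:60 wt/vol in 50 mM Tris-HCl. Displacer added in Tris-HCl with 10% ethanol. [3H]ketanserin at 0.8 nM final. Nonspecific binding with 1 µM methysergide. Triplicate competition, 10-12 displacer concentrations, two separate experiments. Filtration and scintillation counting. IC50 and Ki calculated.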

For another assay, the system named is Rattus norvegicus. In words: In vivo effective dose against Bezold-Jarisch reflex evoked by 5-HT in urethane-anesthetized rats. Type of assay: functional. A digest of the protocol:
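Bradycardia induced by iv bolus of 5-HT 30 µg/kg. Antagonist or saline given iv (1 mL/kg) after recovery, and 5-HT challenge repeated 5 min later. Heart rate taken from the carotid pressure signal. ED50 in µg/kg iv by linear regression from 3-5 doses, 4-5 rats per dose.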

In assay [3] the target is 5-hydroxytryptamine receptor 4 (Cavia porcellus, UniProt O70528). In words: In vitro by displacement of [3H]GR-113808 from 5-hydroxytryptamine 4 receptor on guinea pig striatal membrane. Also on record: species or system Striatum. A digest of the protocol: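 Striatal membranes from male Dunkin-Hartley guinea pigs (350-400 g) in 50 mM Hepes pH 7.4, 800-900 µg protein. Nonspecific binding with 10 µM 5-HT. Incubation 30 min at 25 °C, then filtration and scintillation counting. Triplicate, 10-12 concentrations, two experiments. IC50 and Ki calculated.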
5-hydroxytryptamine receptor 4, sequence (O70528 whole entry): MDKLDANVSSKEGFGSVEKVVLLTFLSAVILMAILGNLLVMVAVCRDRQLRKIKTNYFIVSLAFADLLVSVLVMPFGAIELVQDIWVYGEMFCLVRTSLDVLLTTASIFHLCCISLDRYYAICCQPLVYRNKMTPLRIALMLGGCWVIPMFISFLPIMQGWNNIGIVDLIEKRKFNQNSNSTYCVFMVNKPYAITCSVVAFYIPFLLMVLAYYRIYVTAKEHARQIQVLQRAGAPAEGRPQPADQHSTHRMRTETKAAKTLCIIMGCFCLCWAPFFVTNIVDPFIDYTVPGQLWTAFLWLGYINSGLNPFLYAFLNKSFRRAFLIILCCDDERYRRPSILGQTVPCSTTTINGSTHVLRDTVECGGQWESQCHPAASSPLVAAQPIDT

Assay [4] deals with T2, Serotonin 3 (5-HT3) receptor (Rattus norvegicus, UniProt P35563+Q9JJ16).
T2 sequence (P35563 whole entry): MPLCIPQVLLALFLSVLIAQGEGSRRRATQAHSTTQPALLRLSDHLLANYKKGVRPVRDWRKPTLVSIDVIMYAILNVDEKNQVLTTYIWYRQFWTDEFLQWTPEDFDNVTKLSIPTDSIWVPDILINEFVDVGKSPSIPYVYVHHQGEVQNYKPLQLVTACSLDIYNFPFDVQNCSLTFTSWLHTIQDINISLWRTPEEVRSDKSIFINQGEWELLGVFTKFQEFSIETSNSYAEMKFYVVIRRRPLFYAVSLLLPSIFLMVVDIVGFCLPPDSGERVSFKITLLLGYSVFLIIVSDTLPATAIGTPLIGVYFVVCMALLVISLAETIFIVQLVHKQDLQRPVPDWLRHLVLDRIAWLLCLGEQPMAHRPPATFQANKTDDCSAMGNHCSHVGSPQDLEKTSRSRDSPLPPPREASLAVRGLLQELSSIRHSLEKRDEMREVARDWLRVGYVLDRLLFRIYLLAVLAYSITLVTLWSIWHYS
T2 sequence (Q9JJ16 whole entry): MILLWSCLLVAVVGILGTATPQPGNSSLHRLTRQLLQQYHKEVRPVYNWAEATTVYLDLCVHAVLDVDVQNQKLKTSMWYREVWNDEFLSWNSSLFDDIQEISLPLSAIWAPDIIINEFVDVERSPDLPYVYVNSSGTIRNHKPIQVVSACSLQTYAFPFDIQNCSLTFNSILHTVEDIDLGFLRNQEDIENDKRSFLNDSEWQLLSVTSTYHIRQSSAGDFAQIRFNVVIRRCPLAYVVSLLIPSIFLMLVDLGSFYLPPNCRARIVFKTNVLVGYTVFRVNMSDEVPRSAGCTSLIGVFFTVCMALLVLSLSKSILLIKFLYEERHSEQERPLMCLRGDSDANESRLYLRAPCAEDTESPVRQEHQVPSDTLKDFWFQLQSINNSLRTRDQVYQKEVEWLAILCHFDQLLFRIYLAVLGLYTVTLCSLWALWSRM
Nature of the assay: In vitro by displacement of [3H]LY-278584 from 5-hydroxytryptamine 3 receptor on rat entorhinal cortex. A digest of the protocol: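 Entorhinal cortex membranes from male Wistar rats (220-280 g), 500-600 µg protein, in 50 mM Tris-HCl with 5 mM CaCl2, 0.1% ascorbate and 10 µM pargyline. Nonspecific binding with 10 µM 5-HT. Incubation 30 min at 25 °C. Triplicate, 10-12 concentrations, two experiments. IC50 and Ki calculated.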

A further assay concerns the target D(2) dopamine receptor (Rattus norvegicus, UniProt P61169). In words: In vitro by displacement of [3H]raclopride from Dopamine receptor D2 on rat striatal membrane. The arrangement: species or system Striatum.

5-hydroxytryptamine receptor 2A, sequence (P14842 whole entry): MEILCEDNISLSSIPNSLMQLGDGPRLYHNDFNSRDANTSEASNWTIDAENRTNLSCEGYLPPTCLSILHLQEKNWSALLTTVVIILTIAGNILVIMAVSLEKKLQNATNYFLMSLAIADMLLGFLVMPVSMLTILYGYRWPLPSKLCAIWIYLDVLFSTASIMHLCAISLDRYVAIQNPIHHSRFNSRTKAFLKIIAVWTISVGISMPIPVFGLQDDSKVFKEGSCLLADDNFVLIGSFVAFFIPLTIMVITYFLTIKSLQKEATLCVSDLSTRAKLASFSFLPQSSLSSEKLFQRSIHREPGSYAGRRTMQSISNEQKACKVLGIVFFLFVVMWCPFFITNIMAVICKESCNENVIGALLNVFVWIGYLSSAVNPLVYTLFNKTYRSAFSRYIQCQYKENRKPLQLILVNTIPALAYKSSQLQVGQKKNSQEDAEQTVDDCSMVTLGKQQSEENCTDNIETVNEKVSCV
D(2) dopamine receptor, sequence (P61169 whole entry): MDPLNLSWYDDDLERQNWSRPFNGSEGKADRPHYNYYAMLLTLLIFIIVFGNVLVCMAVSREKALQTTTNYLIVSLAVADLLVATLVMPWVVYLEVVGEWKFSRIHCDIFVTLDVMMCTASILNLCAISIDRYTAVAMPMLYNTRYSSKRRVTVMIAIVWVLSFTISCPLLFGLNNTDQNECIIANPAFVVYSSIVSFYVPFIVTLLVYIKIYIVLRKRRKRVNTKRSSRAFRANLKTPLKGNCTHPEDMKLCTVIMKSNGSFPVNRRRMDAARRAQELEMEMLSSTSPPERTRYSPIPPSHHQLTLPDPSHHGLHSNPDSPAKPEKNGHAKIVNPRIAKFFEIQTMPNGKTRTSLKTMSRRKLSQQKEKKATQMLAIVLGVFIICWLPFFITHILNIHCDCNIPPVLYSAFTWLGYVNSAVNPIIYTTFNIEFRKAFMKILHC

Usually Ki stands for the equilibrium dissociation constant of an inhibitor or competing ligand from its target. For orientation: ED50 means the midpoint of the dose-response relation. With `c1ccc(Cn2c(N3CCNCC3)nc3ccccc32)cc1` [LERISETRON], the Ki in assay [1] and in assay [2] was > 1000 nM throughout. In the assay with Rattus norvegicus, this compound showed an ED50 of 2 µg/kg.
With `Cc1cc2nc(N3CCNCC3)n(Cc3ccccc3)c2cc1C`, the Ki in assay [1] and in assay [2] was > 1000 nM throughout.
For the compound `Oc1ccc2nc(N3CCNCC3)n(Cc3ccccc3)c2c1`, the Ki in assay [1] and in assay [2] was > 1000 nM in each case.
Take `CCCn1c(N2CCNCC2)nc2ccccc21`: the Ki in assay [1] and in assay [2] was > 1000 nM each time.
As for `Fc1ccc2c(c1)nc(N1CCNCC1)n2Cc1ccccc1`, the Ki in assay [1] and in assay [2] was > 1000 nM in each case.
Take `COc1ccc2c(c1)nc(N1CCNCC1)n2Cc1ccccc1`: the Ki in assay [1] and in assay [2] was > 1000 nM in each case.
Consider `Clc1ccc2c(c1)nc(N1CCNCC1)n2Cc1ccccc1`, for which the Ki in assay [1] and in assay [2] was > 1000 nM each time.
Consider `Cn1c(N2CCNCC2)nc2ccccc21`, for which the Ki in assay [1] was > 1000 nM; in assay [2], > 1000 nM; in assay [3], > 1000 nM; in assay [4], 50.1 nM; at D(2) dopamine receptor it was > 1000 nM. In addition, the ED50 in the assay on Rattus norvegicus stood at 5.3 µg/kg.
In the case of `Cc1ccc2c(c1)nc(N1CCNCC1)n2Cc1ccccc1`, the Ki in assay [1] and in assay [2] was > 1000 nM each time.
As for `COc1cccc2nc(N3CCNCC3)n(Cc3ccccc3)c12`, the Ki in assay [1] and in assay [2] was > 1000 nM in each case.
Consider `Clc1cc2nc(N3CCNCC3)n(Cc3ccccc3)c2cc1Cl`, for which the Ki in assay [1] and in assay [2] was > 1000 nM in each case.
With `c1ccc2c(c1)nc(N1CCNCC1)n2C1CC1`, the Ki in assay [1] and in assay [2] was > 1000 nM each time.
On to `O=C(OCCN1CCCCC1)c1c[nH]c2ccccc12`, for which, in assay [3], the affinity, expressed as Ki, was 1 nM.
As for `COc1ccc2nc(N3CCNCC3)n(Cc3ccccc3)c2c1`, the Ki in assay [1] and in assay [2] was > 1000 nM each time.
In assay [4], `CN1[C@@H]2CC[C@H]1C[C@@H](OC(=O)c1c[nH]c3ccccc13)C2` [TROPISETRON] had a Ki of 1.58 nM. The same compound returned an ED50 in the assay on Rattus norvegicus of 1.7 µg/kg.
On to `COc1cccc2c1nc(N1CCNCC1)n2Cc1ccccc1`, for which the Ki in assay [1] and in assay [2] was > 1000 nM each time.
In the case of `CCn1c(N2CCNCC2)nc2ccccc21`, the Ki in assay [1] and in assay [2] was > 1000 nM each time.
Turning to `Oc1ccc2c(c1)nc(N1CCNCC1)n2Cc1ccccc1`, the Ki in assay [1] and in assay [2] was > 1000 nM throughout.
